# Results of several laboratories.
# Each line is one published result; the experiments were not run side by side.
# Target: Dual specificity testis-specific protein kinase 1 (TESK1, Homo sapiens, UniProt Q15569)
Structure (SMILES),effect on,method,concentration,remaining binding
O=C(NCCCN1CCOCC1)c1ccc(Nc2nccc(-c3cc4ccccc4s3)n2)cc1,binding,competition with immobilised ligand,1 µM,77%
C=CC(=O)N1CCC(C(=O)NCC(=O)N2CCN(c3nc(-c4cnc(N)nc4C(F)F)nc(N4CCOCC4)n3)CC2)CC1,binding,competition with immobilised ligand,1 µM,100%
COc1cnc(Nc2cccc(S(N)(=O)=O)c2)nc1N1CCN(c2ccccc2)C(=O)C1,binding,competition with immobilised ligand,1 µM,96%
CN(CCCC(F)(F)F)c1nccc(-c2cnn3ncccc23)n1,binding,,1 µM,67%
C[C@H](NC(=O)c1cnc2n1[C@](C)(Cc1ccc(C#N)cc1)C(=O)N2c1cc(Cl)c(F)c(Cl)c1)C(=O)NC1(c2ccccn2)CC1,cell-free assay,competition with immobilised ligand,1 µM,100%
O=C(NCCCN1CCOCC1)c1ccc(Nc2ncc(Cl)c(-c3ccc(Cl)s3)n2)cc1,binding,competition with immobilised ligand,1 µM,100%
N[C@@H]1CCN(c2nccc(-c3cnn4ncccc34)n2)C1,binding,,1 µM,100%
NS(=O)(=O)c1cc(NC(=O)Cc2ccccc2)ccc1Oc1cccc(Cl)c1,cell-free assay,competition with immobilised ligand,1 µM,100%
c1cnn2ncc(-c3ccnc(N4CCC45COC5)n3)c2c1,binding,,1 µM,99%
O=C(Nc1c[nH]nc1C(=O)NC1CCNCC1)c1cc(F)cc(F)c1,binding,competition with immobilised ligand,1 µM,100%
Cc1cc(NC(=O)c2cccc(S(F)(F)(F)(F)F)c2)cc(-n2ccn3nc(-c4cccnc4)cc23)c1,cell-free assay,competition with immobilised ligand,1 µM,91.7%
O=C(c1ccc(Nc2ncc(Cl)c(-c3ccc(Cl)s3)n2)cc1)N1CCC(N2CCCC2)CC1,binding,competition with immobilised ligand,1 µM,99%
C[C@@H](c1ccc(-n2cnc3c(N)ncnc32)cc1)N1CCc2nn(C)c(Cc3ccccc3)c2C1=O,binding,competition with immobilised ligand,0.1 µM,87%
C[C@@H]1CCN(c2nccc(-c3cnn4ncccc34)n2)C1,binding,,1 µM,91%
Cc1c[nH]c2nccc(Oc3c(F)cc(Nc4cc(Cl)nc(N)n4)cc3F)c12,cell-free assay,competition with immobilised ligand,0.1 µM,100%
Nc1ncc2c(n1)-c1c([nH]c3ccc(C#CC4CC4)cc13)CCCC2,binding,competition with immobilised ligand,1 µM,100%
COc1ccnn2ncc(-c3ccnc(N(C)C)n3)c12,binding,,1 µM,100%
COc1ccc2c(c1)O[C@@H](c1ccc(OC)c(OC)c1)C[C@H]2NC(=O)C1(c2ccc3c(c2)OC(F)(F)O3)CC1,cell-free assay,competition with immobilised ligand,1 µM,96%
CN(C)c1nccc(-c2cnn3ncccc23)n1,binding,,1 µM,100%
CO[C@H]1CC[C@H](CNc2ccc(S(=O)(=O)NC(=O)c3ccc(N4CCN(CC5=C(c6ccc(Cl)cc6)CC(C)(C)CC5)CC4)cc3Oc3cnc4[nH]ccc4c3)cc2[N+](=O)[O-])CC1,cell-free assay,competition with immobilised ligand,1 µM,100%
COc1ncc2cc3ccccc3nc2c1C#N,cell-free assay,competition with immobilised ligand,5 µM,94%
